# MC4R antag cAMP: blocks human MC4R cAMP signaling; P32245; MC4R-expressing cells, MTII-stimulated cAMP, LANCE TR-FRET; inhibition, % at 6.5 µM; 0.48% of 360,000 active;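 active = inhibition above its plate's cutoff, the mean of tested wells on that plate plus 3 SD, cut at about 29% in these data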;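 also: 0% = Melanotan II alone and 100% = Melanotan II plus saturating MCL0020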
#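 Assay system: human MC4R-expressing U2OS cells; reagent: Melanotan II stimulation of cells; dosing: 6.5 µM single dose; timing: compound 30 min, challenge 1 h, detection 1 h; signal: TR-FRET cAMP assay; replicates: one well per compound, no replicates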
# TLR4-MyD88 BLA: inhibitors of human TLR4-MyD88 binding | O00206+Q99836 | HeLa CL3-4 TLR4/MyD88 BLA complementation, FRET ratio | inhibition, % at 8.4 µM | 0.18% of 200,000 active; in the data active = inhibition above about 25%;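 also: 0% = vehicle and 100% = reference inhibitor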
# MC4R ag barr: activates human MC4R beta-arrestin recruitment. P32245. U2OS MC4R beta-arrestin complementation, luminescence; percent of melanotan II response, DMSO zero. activation, % at 8.9 µM. 0.98% of 360,000 active. AID 540308;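 active = activation above a per-plate cutoff, the mean activation of sample wells on that plate plus 3 SD, cut at about 8% in these data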
# MIN6 prolif: MIN6 beta-cell proliferation induction; MIN6 cells proliferation, ATPlite luminescence, 48 h; cells starved in 0.2% serum; 100% = growth in 10% serum; proliferation, % at 10 µM; 0.29% of 330,000 active; AID 2380;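 active = compounds whose signal lies at least 3.5 SD above the mean of all wells on their plate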;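 also: 0% = DMSO-treated cells in low-serum medium and 100% = 10% serum control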
# NOD2 RIPK2 PPI: inhibitors of human NOD2-RIPK2 interaction. O43353. CHO BLA complementation NOD2-RIPK2, CCF4 ratio. inhibition, % at 4.98 µM. 0.38% of 360,000 active. AID 624267; in the data active = inhibition above about 21%;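 also: 0% = vehicle only and 100% = reference blocker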
# Target sequence (O43353 whole entry, looked up): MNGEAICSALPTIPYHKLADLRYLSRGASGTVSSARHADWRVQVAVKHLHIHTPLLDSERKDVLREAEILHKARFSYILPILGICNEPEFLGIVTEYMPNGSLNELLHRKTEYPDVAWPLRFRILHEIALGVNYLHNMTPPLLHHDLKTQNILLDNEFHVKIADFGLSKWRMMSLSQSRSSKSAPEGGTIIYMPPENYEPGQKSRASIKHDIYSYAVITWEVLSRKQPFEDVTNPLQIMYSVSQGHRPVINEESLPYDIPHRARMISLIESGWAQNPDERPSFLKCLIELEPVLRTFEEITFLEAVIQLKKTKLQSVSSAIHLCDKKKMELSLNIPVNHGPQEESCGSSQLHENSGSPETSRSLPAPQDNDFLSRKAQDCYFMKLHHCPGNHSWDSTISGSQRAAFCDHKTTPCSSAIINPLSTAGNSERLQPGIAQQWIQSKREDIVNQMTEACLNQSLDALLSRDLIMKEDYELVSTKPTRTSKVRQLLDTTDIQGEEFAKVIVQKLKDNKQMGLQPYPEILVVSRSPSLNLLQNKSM
# TLR9-MyD88 block: TLR9-MyD88 interaction inhibition. Q9NR96+Q99836. CHO BLA complementation TLR9-MyD88, CCF4 FRET ratio. inhibition, % at 4.98 µM. 0.21% of 340,000 active;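 active = inhibition above the mean over all tested compounds plus 3 SD, cut at about 21% in these data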;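 also: 0% = DMSO only wells and 100% = clavulanate BLA inhibitor control wells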
# MC4R barr ag: human MC4R beta-arrestin agonism confirmation. shares compounds with MC4R ag barr. U2OS MC4R beta-arrestin recruitment, luminescence; scaled DMSO 0%, Melanotan II 100%. activation, % at 8.9 µM. 31% of 2,400 active. AID 602192;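 active = mean activation across replicates above the hit cutoff set in the earlier primary screen, cut at about 8% in these data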
# MOR DOR agonist: activates mu-delta opioid heterodimer, MC4R agonist counter-screen. shares compounds with MC4R ag barr. U2OS PathHunter beta-arrestin, beta-gal luminescence; percent of deltorphin B response, DMSO zero. activation, % at 9.2 µM. 5.8% of 2,400 active. AID 602194;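 active = mean activation across replicates exceeds the hit threshold derived in the earlier primary screen, cut at about 18% in these data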;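 also: 100% = deltorphin B at 0.9 µM final and 0% = DMSO alone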
# An asterisk follows results filed as active; . = not tested or not shown. Hits are enriched below; roughly 2.1% of the tested compounds scored in any of these assays.
SMILES,MC4R antag cAMP,TLR4-MyD88 BLA,MC4R ag barr,MIN6 prolif,NOD2 RIPK2 PPI,TLR9-MyD88 block,MC4R barr ag,MOR DOR agonist
CCOc1ccc(CNC(=O)Cn2c(=O)c3cccn3c3ccccc32)cc1,4.7,.,21.5*,0.8,-6.1,7.4,2.4,2.6
O=C(Nc1cccc(C(=O)N2CCOCC2)c1)C1CC1,3.8,.,-0.2,.,-5.3,-3.5,.,.
COc1ccc(NC(=O)C(c2ccc(OC)cc2)n2c(=O)c(-c3ccco3)nc3ccccc32)cc1 (configuration not stated),.,.,.,.,-15.0,.,.,.
O=C(Nc1nnc(C2CC2)s1)c1ccc(Cl)c(S(=O)(=O)N2CCc3ccccc3C2)c1,2.3,-4.7,11.3*,0.0,-0.6,-7.7,3.7,5.9
COc1cccc(/C=N/NC(=O)c2ccc(N3CCCC3=O)cc2)c1,-6.8,.,0.0,-1.6,-1.0,-5.8,.,.
COc1ccc(NS(=O)(=O)c2ccc3c(c2)NC(=O)CC(=O)N3)cc1OC,2.4,.,-2.1,3.0,1.0,-1.6,.,.
CC(NC(=O)CN1CCN(C(=O)c2cccs2)CC1)c1ccc(F)cc1F (configuration not stated),-3.8,.,-0.7,0.4,-10.6,-5.5,.,.
C[C@@H]1CN([C@@H](C)CO)C(=O)CCCn2nncc2CO[C@@H]1CN(C)S(=O)(=O)c1ccccc1,1.2,.,-0.9,.,5.2,-16.1,.,.
CC(NS(=O)(=O)c1cccc(Cl)c1)C(=O)Nc1ccc(-c2nc3ccccc3s2)cc1 (configuration not stated),19.4,-4.2,16.2*,-3.4,-3.7,3.3,9.9*,7.5
COc1ccc(N=CC2=C(O)c3ccccc3C2=O)c(OC)c1,-6.7,-0.9,11.5*,-4.2,-13.6,-8.6,-0.1,6.0
CC(C)(C)OC(=O)N[C@@H](C(=O)OC(C)(C)C)c1ccc2c(c1)OCO2,7.3,.,-1.6,0.6,2.7,-4.3,.,.
CCOC(=O)/C(C#N)=C(C)/C=C1\Sc2ccccc2N1CC,-15.6,-6.2,18.4*,0.2,-3.5,-4.8,15.1*,1.6
Cc1c2ccncc2cc2c1[nH]c1ccccc12,9.6,.,1.8,.,-3.1,-7.5,.,.
O=C(COC(=O)/C=C/c1ccc(Cl)cc1)Nc1ccc2c(c1)OCCO2,-5.8,3.1,24.0*,0.0,-9.6,-8.3,3.5,3.9
Cc1sc2ncnc(N3CCC(C(=O)Nc4ccc(C#N)cc4)CC3)c2c1C,13.0,.,11.5*,1.8,-6.6,-1.8,0.1,7.8
CCc1noc(C)c1C(=O)N(CCC(C)C)c1c(N)n(Cc2ccccc2)c(=O)[nH]c1=O,10.0,.,-1.6,3.4,-5.8,3.3,.,.
Cc1cc(C)cc(NC(=O)CSc2cc(C(=O)c3nccn3C)c3ccccc3n2)c1,14.0,1.8,9.8*,-1.1,4.5,-5.2,2.7,8.2
CC1(C(=O)OCC(=O)Nc2ccc3ccccc3c2)CC1(Cl)Cl (configuration not stated),-3.4,-4.9,3.7,-4.9,3.7,4.0,.,.
COc1cc2c(cc1OC)CN(CC(=O)Nc1ccc(C)c(S(=O)(=O)N3CCOCC3)c1)CC2,7.5,.,-2.6,-1.1,13.3,-7.4,.,.
CCn1c2ccccc2c2cc(NC(=O)COC(=O)c3ccccc3F)ccc21,11.7,-9.3,9.8*,0.0,-8.4,-1.3,3.2,3.9
COc1cc(/C=N/NC(=O)c2sc3nc(C)cc(C)c3c2N)ccc1O,0.9,.,15.9*,-2.2,-1.8,.,1.3,3.3
Cc1ccc(N2CCN(C3=NC(=O)/C(=C\c4cn[nH]c4-c4ccccc4)S3)CC2)cc1,7.6,-2.5,18.1*,-0.4,-9.7,-7.2,4.4,2.9
CCOc1ccc(-c2nnn(CC(=O)Nc3cc(OC)cc(OC)c3)n2)cc1OCC,-1.9,-0.5,11.1*,-3.1,-1.0,9.7,4.1,7.4
O=C(COC(=O)c1sc2ccccc2c1Cl)Nc1ncc(Cl)cc1Cl,-4.9,-9.6,26.6*,-2.0,-4.8,-2.3,-1.9,3.6
Cc1cc(C)n(-c2nc3ccccc3nc2Nc2ccc3[nH]c(=O)[nH]c3c2)n1,2.9,-9.7,19.0*,0.2,5.4,-0.4,9.6*,1.8
SMILES,MC4R antag cAMP,TLR4-MyD88 BLA,MC4R ag barr,MIN6 prolif,NOD2 RIPK2 PPI,TLR9-MyD88 block,MC4R barr ag,MOR DOR agonist
CNC(=O)/C(C#N)=C/c1ccc(-c2ccc(Cl)cc2)o1,5.5,-1.5,14.3*,-4.2,0.2,3.4,41.2*,12.8
Cc1c(C(=O)c2ccccc2C(=O)O)sc2ccccc12,15.2,.,-1.4,-2.0,-1.2,-4.4,.,.
COc1ccc(-c2cc3ccccc3oc2=O)cc1NC(=O)c1ccc(Br)o1,3.5,0.6,13.1*,-5.2,-1.3,-10.7,3.0,2.9
COc1ccccc1C(=O)Nc1nnc(SCC(=O)Nc2ccc3c(c2)oc2ccccc23)s1,10.2,-3.3,-1.9,-3.6,-0.4,-8.6,.,.
O=C(CCCN1C(=O)/C(=C/c2ccccc2Cl)SC1=S)NNC(=O)c1cccnc1,-4.6,.,-3.1,-3.0,10.1,-3.2,.,.
CCn1c(CC(=O)Nc2ccc(F)cc2)nnc1SCC(=O)NC1CCCC1,-3.0,.,2.0,0.0,-1.9,3.2,.,.
CC1CCCCN1CCCNC(=O)c1nn(C)c2c1CS(=O)(=O)c1ccccc1-2 (configuration not stated),6.5,.,-3.8,-4.5,10.0,-0.4,.,.
CC1=CCC(C(=O)O)C(C(=O)O)C1 (configuration not stated),13.1,9.5,2.3,-2.8,-0.3,3.0,.,.
Nn1c(SCC(=O)NCC2CCCO2)nnc1-c1ccco1 (configuration not stated),2.6,.,-1.9,1.4,5.6,2.8,.,.
Cn1c2ccccc2c2cnn(CC(=O)Nc3ccc(F)cc3F)c(=O)c21,-3.4,.,15.7*,0.7,-3.4,-0.5,1.4,3.2
O=C(/C=C/c1ccc(Cl)cc1)NC(=S)Nc1ccc(N2CCOCC2)c(Cl)c1,11.0,2.3,15.0*,-6.2,-4.0,10.0,7.2,4.5
CC(C)Oc1ccc(C(=O)NC2CCSc3ccccc32)cc1 (configuration not stated),3.8,.,-2.7,-2.5,7.5,-7.1,.,.
CC1CCN(C(=S)c2ccc(N(C)C)cc2)CC1,2.4,-1.0,-3.8,-0.5,2.4,3.9,.,.
Cc1ccc2nc(SCC(=O)c3c[nH]c4ccccc34)[nH]c2c1,-2.4,5.4,11.8*,-3.4,6.0,9.7,5.3,3.9
COC(=O)[C@H](Cc1ccccc1)NC(=O)NCCc1ccc(S(N)(=O)=O)cc1,1.2,2.7,-1.8,2.8,1.0,1.7,.,.
